From ChEMBL document CHEMBL5385902, “Synthesis of urea and thiourea derivatives of C20-epi-aminosalinomycin and their activity against Trypanosoma brucei” (Eur J Med Chem, 2023)
Converted amounts (≈) assume the structure as drawn. The source made the active and inactive calls. The calls are words filed in the database; no cut-off is given here.

Tests used:
[1] = Cytotoxicity against human HL-60 cells assessed as cell killing incubated for 24 hrs by microscopic analysis; format: toxicity, cell-based; conditions: read-out: MIC
Procedure, shortened: (§1)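 Bloodstream-form T. brucei 427-221a seeded at 1 × 10^4 mL^-1 or HL-60 cells at 5 × 10^4 mL^-1 in Baltz medium with 16.7% heat-inactivated bovine serum, 0.9% DMSO, 10-fold dilutions 100 μM to 100 nM; 37 °C, 5% CO2. MIC, concentration killing all cells, determined microscopically. Possible values 100 μM down to […].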

[2] = Cytotoxicity against human HL-60 cells assessed as inhibition of cell growth incubated for 24 hrs and measured at 48 hrs following resazurin challenge by resazurin assay; format: toxicity, cell-based
Procedure, shortened: (§2)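 Bloodstream-form T. brucei 427-221a (1 × 10^4 mL^-1) or HL-60 cells (5 × 10^4 mL^-1) in Baltz medium with 16.7% heat-inactivated bovine serum, 0.9% DMSO, 10-fold dilutions 100 μM to 100 nM; 37 °C, 5% CO2, 24 h. Resazurin then added, 48 h more; absorbance 570 nm, reference 630 nm. GI50 by linear interpolation; mean and SD of three independent experiments.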

Trypanosoma brucei [3] = experiment: Trypanocidal activity against bloodstream form of Trypanosoma brucei 427-221a assessed as inhibition of parasite growth incubated for 24 hrs and measured at 48 hrs following resazurin challenge by resazurin assay; format: functional; conditions: time 72 hrs; procedure, shortened: as §2
[4] = Selectivity index, ratio of GI50 for cytotoxicity against human HL60 cells to GI50 for Trypanocidal activity against bloodstream form of Trypanosoma brucei 427-221a; format: toxicity, cell-based; conditions: read-out: RatioGI50
Procedure, shortened: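 Ratio of HL-60 GI50 to T. brucei GI50. Both from the resazurin assay in Baltz medium with 16.7% heat-inactivated bovine serum and 0.9% DMSO, 10-fold dilutions 100 μM to 100 nM, 24 h then 48 h with resazurin. GI50 by linear interpolation, three independent experiments.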

Trypanosoma brucei [5] = experiment: Trypanocidal activity against bloodstream form of Trypanosoma brucei 427-221a assessed as parasite killing incubated for 24 hrs by microscopic analysis; format: functional; procedure, shortened: as §1
[6] = Selectivity index, ratio of MIC for cytotoxicity against human HL60 cells to MIC for Trypanocidal activity against bloodstream form of Trypanosoma brucei 427-221a; format: toxicity, cell-based; conditions: read-out: Selectivity Index
Trypanosoma brucei [7] = experiment: Trypanocidal activity against bloodstream form of Trypanosoma brucei 427-221a assessed as increase in cell swelling activity at 100 uM measured every 10 min for 60 mins by light scattering method; format: functional, organism-based
Procedure, shortened: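 Light-scattering cell-volume assay. 1 × 10^7 bloodstream-form T. brucei 427-221a in 200 μL Baltz medium with 100 μM compound and 0.9% DMSO; controls with DMSO only. Absorbance at 490 nm read every 10 min for 60 min; falling absorbance indicates cell swelling. Rate constant k of the absorbance decrease derived. Means of three independent experiments.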

| Compound | MCC at 24 h [1] | GI50 at 72 h [2] | GI50 (Trypanosoma brucei [3]) | selectivity ratio [4] | MIC (Trypanosoma brucei [5]) | selectivity ratio [6] | Activity (Trypanosoma brucei [7]) |
| --- | --- | --- | --- | --- | --- | --- | --- |
| CC[C@@H](C(=O)[C@@H](C)[C@@H](O)[C@H](C)[C@@H]1O[C@@H]([C@@H](CC)C(=O)O)CC[C@@H]1C)[C@H]1O[C@]2(C=C[C@H](NC(=O)NCCCl)[C@]3(CC[C@@](C)([C@H]4CC[C@](O)(CC)[C@H](C)O4)O3)O2)[C@H](C)C[C@@H]1C | 100 µM | 38.5 µM | 3.2 µM | 12 | 10 µM (≈ 8.56 µg/mL) | 10 |  |
| Cc1ccc(C(=O)Nc2ccc(S(=O)(=O)O)c3cc(S(=O)(=O)O)cc(S(=O)(=O)O)c23)cc1NC(=O)c1cccc(NC(=O)Nc2cccc(C(=O)Nc3cc(C(=O)Nc4ccc(S(=O)(=O)O)c5cc(S(=O)(=O)O)cc(S(=O)(=O)O)c45)ccc3C)c2)c1 [SURAMIN] | > 100 µM | > 100 µM | 0.039 µM | > 2560 | 0.1 µM (≈ 0.13 µg/mL) | > 1000 |  |
| CCNC(=S)N[C@H]1C=C[C@]2(O[C@H]([C@@H](CC)C(=O)[C@@H](C)[C@@H](O)[C@H](C)[C@@H]3O[C@@H]([C@@H](CC)C(=O)O)CC[C@@H]3C)[C@@H](C)C[C@H]2C)O[C@@]12CC[C@@](C)([C@H]1CC[C@](O)(CC)[C@H](C)O1)O2 | 100 µM | 18.5 µM | 0.33 µM | 56.1 | 1 µM (≈ 0.837 µg/mL) | 100 |  |
| CC[C@@H](C(=O)[C@@H](C)[C@@H](O)[C@H](C)[C@@H]1O[C@@H]([C@@H](CC)C(=O)O)CC[C@@H]1C)[C@H]1O[C@]2(C=C[C@H](NC(=O)Nc3ccccc3)[C@]3(CC[C@@](C)([C@H]4CC[C@](O)(CC)[C@H](C)O4)O3)O2)[C@H](C)C[C@@H]1C | 100 µM | 44.9 µM | 2.9 µM | 15.5 | 10 µM (≈ 8.69 µg/mL) | 10 |  |
| CCCCCCCCNC(=O)N[C@H]1C=C[C@]2(O[C@H]([C@@H](CC)C(=O)[C@@H](C)[C@@H](O)[C@H](C)[C@@H]3O[C@@H]([C@@H](CC)C(=O)O)CC[C@@H]3C)[C@@H](C)C[C@H]2C)O[C@@]12CC[C@@](C)([C@H]1CC[C@](O)(CC)[C@H](C)O1)O2 | 10 µM | 6.3 µM | 0.27 µM | 23.3 | 1 µM (≈ 0.905 µg/mL) | 10 |  |
| CC[C@@H](C(=O)[C@@H](C)[C@@H](O)[C@H](C)[C@@H]1O[C@@H]([C@@H](CC)C(=O)O)CC[C@@H]1C)[C@H]1O[C@]2(C=C[C@H](NC(=O)Nc3cccc4ccccc34)[C@]3(CC[C@@](C)([C@H]4CC[C@](O)(CC)[C@H](C)O4)O3)O2)[C@H](C)C[C@@H]1C | 100 µM | 13.5 µM | 1.9 µM | 7.1 | 10 µM (≈ 9.19 µg/mL) | 10 |  |
| CCCCNC(=S)N[C@H]1C=C[C@]2(O[C@H]([C@@H](CC)C(=O)[C@@H](C)[C@@H](O)[C@H](C)[C@@H]3O[C@@H]([C@@H](CC)C(=O)O)CC[C@@H]3C)[C@@H](C)C[C@H]2C)O[C@@]12CC[C@@](C)([C@H]1CC[C@](O)(CC)[C@H](C)O1)O2 | 10 µM | 8.4 µM | 0.18 µM | 46.7 | 1 µM (≈ 0.865 µg/mL) | 10 | Active |
| CC[C@@H](C(=O)[C@@H](C)[C@@H](O)[C@H](C)[C@@H]1O[C@@H]([C@@H](CC)C(=O)O)CC[C@@H]1C)[C@H]1O[C@]2(C=C[C@H](NC(=O)NCc3ccccc3)[C@]3(CC[C@@](C)([C@H]4CC[C@](O)(CC)[C@H](C)O4)O3)O2)[C@H](C)C[C@@H]1C | 100 µM | 16.7 µM | 1.5 µM | 11.1 | 10 µM (≈ 8.83 µg/mL) | 10 |  |
| C=CCNC(=S)N[C@H]1C=C[C@]2(O[C@H]([C@@H](CC)C(=O)[C@@H](C)[C@@H](O)[C@H](C)[C@@H]3O[C@@H]([C@@H](CC)C(=O)O)CC[C@@H]3C)[C@@H](C)C[C@H]2C)O[C@@]12CC[C@@](C)([C@H]1CC[C@](O)(CC)[C@H](C)O1)O2 | 100 µM | 15.1 µM | 0.31 µM | 48.7 | 1 µM (≈ 0.849 µg/mL) | 100 |  |
| C=CCNC(=O)N[C@H]1C=C[C@]2(O[C@H]([C@@H](CC)C(=O)[C@@H](C)[C@@H](O)[C@H](C)[C@@H]3O[C@@H]([C@@H](CC)C(=O)O)CC[C@@H]3C)[C@@H](C)C[C@H]2C)O[C@@]12CC[C@@](C)([C@H]1CC[C@](O)(CC)[C@H](C)O1)O2 | 100 µM | 38.3 µM | 3.2 µM | 12 | 10 µM (≈ 8.33 µg/mL) | 10 |  |
| CC[C@@H](C(=O)[C@@H](C)[C@@H](O)[C@H](C)[C@@H]1O[C@@H]([C@@H](CC)C(=O)O)CC[C@@H]1C)[C@H]1O[C@]2(C=C[C@H](NC(=O)NCCCCl)[C@]3(CC[C@@](C)([C@H]4CC[C@](O)(CC)[C@H](C)O4)O3)O2)[C@H](C)C[C@@H]1C | 100 µM | 18.1 µM | 2.3 µM | 7.9 | 10 µM (≈ 8.7 µg/mL) | 10 |  |
| CCCNC(=O)N[C@H]1C=C[C@]2(O[C@H]([C@@H](CC)C(=O)[C@@H](C)[C@@H](O)[C@H](C)[C@@H]3O[C@@H]([C@@H](CC)C(=O)O)CC[C@@H]3C)[C@@H](C)C[C@H]2C)O[C@@]12CC[C@@](C)([C@H]1CC[C@](O)(CC)[C@H](C)O1)O2 | 100 µM | 36.7 µM | 2.9 µM | 12.7 | 10 µM (≈ 8.35 µg/mL) | 10 |  |
| CC[n+]1c(-c2ccccc2)c2cc(N)ccc2c2ccc(N)cc21 [HOMIDIUM BROMIDE] | 10 µM | 6.4 µM | 0.087 µM | 73.6 | 10 µM | 1 |  |
| CCCCNC(=O)N[C@H]1C=C[C@]2(O[C@H]([C@@H](CC)C(=O)[C@@H](C)[C@@H](O)[C@H](C)[C@@H]3O[C@@H]([C@@H](CC)C(=O)O)CC[C@@H]3C)[C@@H](C)C[C@H]2C)O[C@@]12CC[C@@](C)([C@H]1CC[C@](O)(CC)[C@H](C)O1)O2 | 100 µM | 19.8 µM | 0.36 µM | 55 | 1 µM (≈ 0.849 µg/mL) | 100 | Active |
| CCNC(=O)N[C@H]1C=C[C@]2(O[C@H]([C@@H](CC)C(=O)[C@@H](C)[C@@H](O)[C@H](C)[C@@H]3O[C@@H]([C@@H](CC)C(=O)O)CC[C@@H]3C)[C@@H](C)C[C@H]2C)O[C@@]12CC[C@@](C)([C@H]1CC[C@](O)(CC)[C@H](C)O1)O2 | 100 µM | 42 µM | 3.2 µM | 13.1 | 10 µM (≈ 8.21 µg/mL) | 10 |  |
